Data taken from ChEMBL document CHEMBL1156256, “Poly(ethylene glycol) (PEG-400) as an alternative reaction solvent for the synthesis of some new 1-(4-(4'-chlorophenyl)-2-thiazolyl)-3-aryl-5-(2-butyl-4-chloro-1H-imidazol-5yl)-2-pyrazolines and their in vitro antimicrobial evaluation” (2010).
Converted amounts (≈) assume the structure as drawn.

Legend:
[1] = system: Escherichia coli; test: Antibacterial activity against Escherichia coli MTCC 2939 after 24 hrs by agar diffusion method; assay type: functional; conditions: for MIC: Escherichia coli, MTCC 2939, 24 h
Procedure, shortened: (§1)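 Agar well diffusion following NCCLS. Bacteria kept on nutrient agar slants at 37 ± 0.5 °C for 24 h. Nutrient agar plates seeded with 0.1 mL of culture suspension in 0.85% sterile saline (10⁵ CFU/mL). Plates incubated at 37 ± 0.5 °C for 24 h. Zone of inhibition recorded in mm, and MIC noted. 1% DMSO used as control.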

[2] = system: Salmonella enterica; test: Antibacterial activity against Salmonella typhi MTCC 98 after 24 hrs by agar diffusion method; assay type: functional, Salmonella enterica subsp. enterica serovar Typhi; conditions: for MIC: Salmonella enterica, MTCC 98, 24 h
Procedure, shortened: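 NCCLS agar diffusion. Strain kept on nutrient agar slant at 37 ± 0.5 °C for 24 h. Nutrient agar plates seeded with 0.1 mL of a 10⁵ CFU/mL suspension in sterile 0.85% saline. Plates incubated at 37 ± 0.5 °C for 24 h. Read-out: zone of inhibition (mm) and MIC.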

[3] = system: Staphylococcus aureus; test: Antibacterial activity against Staphylococcus aureus MTCC 96 after 24 hrs by agar diffusion method; assay type: functional; conditions: for MIC: Staphylococcus aureus, MTCC 96, 24 h; procedure, shortened: as §1
[4] = system: Bacillus subtilis; test: Antibacterial activity against Bacillus subtilis MTCC 441 after 24 hrs by agar diffusion method; assay type: functional; conditions: for MIC: Bacillus subtilis, MTCC 441, 24 h; procedure, shortened: as §1
[5] = system: Aspergillus niger; test: Antifungal activity against Aspergillus niger MTCC 281 after 24 to 48 hrs by agar diffusion method; assay type: functional; conditions: for MIC: Aspergillus niger, MTCC 281
Procedure, shortened: (§2)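 Fungi grown on potato dextrose agar slants at 27 ± 0.2 °C for 24–48 h until sporulation. Spores suspended in sterile water with 1% Tween-80 and counted by haemocytometer (10⁶ CFU/mL). 0.1 mL spread on 2% agar PDA plates and held at 27 °C for 12 h. Wells then received 0.1 mL of compound at graded concentrations for MIC. Plates refrigerated 20 min for diffusion, then incubated at 27 ± 0.2 °C for […]. Zone read in mm. 1% DMSO used as control.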

[6] = system: Trichoderma viride; test: Antifungal activity against Trichoderma viride MTCC 167 after 24 to 48 hrs by agar diffusion method; assay type: functional; conditions: for MIC: Trichoderma viride, MTCC 167; procedure, shortened: as §2
[7] = system: Penicillium chrysogenum; test: Antifungal activity against Penicillium chrysogenum MTCC 160 after 24 to 48 hrs by agar diffusion method; assay type: functional; conditions: for MIC: Penicillium chrysogenum, MTCC 160; procedure, shortened: as §2
[8] = system: Candida albicans; test: Antifungal activity against Candida albicans MTCC 183 after 24 to 48 hrs by agar diffusion method; assay type: functional; conditions: for MIC: Candida albicans, MTCC 183; procedure, shortened: as §2
[9] = system: Fusarium verticillioides; test: Antifungal activity against Fusarium moniliforme MTCC 156 after 24 to 48 hrs by agar diffusion method; assay type: functional; conditions: for MIC: Fusarium verticillioides, MTCC 156; procedure, shortened: as §2

Compound | inhibition zone (IZ) [1] [mm] | MIC [1] [µg/mL] | inhibition zone (IZ) [2] [mm] | MIC [2] [µg/mL] | inhibition zone (IZ) [3] [mm] | MIC [3] [µg/mL] | inhibition zone (IZ) [4] [mm] | MIC [4] [µg/mL] | inhibition zone (IZ) [5] [mm] | MIC [5] [µg/mL] | inhibition zone (IZ) [6] [mm] | MIC [6] [µg/mL] | inhibition zone (IZ) [7] [mm] | MIC [7] [µg/mL] | inhibition zone (IZ) [8] [mm] | MIC [8] [µg/mL] | inhibition zone (IZ) [9] [mm] | MIC [9] [µg/mL]
CCCCc1nc(Cl)c(C2CC(c3cc(Br)cc(Br)c3O)=NN2c2nc(-c3ccc(Cl)cc3)cs2)[nH]1 (stereo unspecified) | 22 | 25 (≈ 37.3 µM) | 19 | 25 (≈ 37.3 µM) | 18 | 25 (≈ 37.3 µM) | 21 | 25 (≈ 37.3 µM) | 20 | 25 (≈ 37.3 µM) | 18 | 25 (≈ 37.3 µM) | 18 | 25 (≈ 37.3 µM) | 20 | 25 (≈ 37.3 µM) | 14 | 25 (≈ 37.3 µM)
CCCCc1nc(Cl)c(C2CC(c3cc(Cl)c(C)c(I)c3O)=NN2c2nc(-c3ccc(Cl)cc3)cs2)[nH]1 (stereo unspecified) | 18 | 25 (≈ 36.4 µM) | 16 | 25 (≈ 36.4 µM) | 14 | 50 (≈ 72.8 µM) | 19 | 25 (≈ 36.4 µM) | 14 | 25 (≈ 36.4 µM) | 12 | 25 (≈ 36.4 µM) | 15 | 25 (≈ 36.4 µM) | 13 | 25 (≈ 36.4 µM) | 14 | 25 (≈ 36.4 µM)
CN(C)[C@@H]1C(O)=C(C(N)=O)C(=O)[C@@]2(O)C(O)=C3C(=O)c4c(O)cccc4[C@@](C)(O)[C@H]3C[C@@H]12 [TETRACYCLINE] | 30 | 25 (≈ 56.3 µM) | 28 | 25 (≈ 56.3 µM) | 30 | 25 (≈ 56.3 µM) | 32 | 25 (≈ 56.3 µM) | – | – | – | – | – | – | – | – | – | –
CCCCc1nc(Cl)c(C2CC(c3cc(Cl)ccc3O)=NN2c2nc(-c3ccc(Cl)cc3)cs2)[nH]1 (stereo unspecified) | 18 | 25 (≈ 45.7 µM) | 12 | 50 (≈ 91.4 µM) | 16 | 25 (≈ 45.7 µM) | 18 | 25 (≈ 45.7 µM) | 16 | 25 (≈ 45.7 µM) | 15 | 25 (≈ 45.7 µM) | 12 | 25 (≈ 45.7 µM) | 16 | 25 (≈ 45.7 µM) | 15 | 25 (≈ 45.7 µM)
CCCCc1nc(Cl)c(C2CC(c3cc(Cl)cc(Br)c3O)=NN2c2nc(-c3ccc(Cl)cc3)cs2)[nH]1 (stereo unspecified) | 21 | 25 (≈ 39.9 µM) | 18 | 25 (≈ 39.9 µM) | 16 | 25 (≈ 39.9 µM) | 15 | 25 (≈ 39.9 µM) | 18 | 25 (≈ 39.9 µM) | 15 | 25 (≈ 39.9 µM) | 16 | 25 (≈ 39.9 µM) | 16 | 25 (≈ 39.9 µM) | 10 | 50 (≈ 79.9 µM)
CCCCc1nc(Cl)c(C2CC(c3cc(Cl)cc(I)c3O)=NN2c2nc(-c3ccc(Cl)cc3)cs2)[nH]1 (stereo unspecified) | 20 | 25 (≈ 37.2 µM) | 16 | 25 (≈ 37.2 µM) | 18 | 25 (≈ 37.2 µM) | 21 | 25 (≈ 37.2 µM) | 15 | 25 (≈ 37.2 µM) | 16 | 25 (≈ 37.2 µM) | 14 | 25 (≈ 37.2 µM) | 15 | 25 (≈ 37.2 µM) | 12 | 25 (≈ 37.2 µM)
CCCCc1nc(Cl)c(C2CC(c3cc(Cl)c(C)c(Br)c3O)=NN2c2nc(-c3ccc(Cl)cc3)cs2)[nH]1 (stereo unspecified) | 15 | 25 (≈ 39.1 µM) | 12 | 50 (≈ 78.1 µM) | 11 | 50 (≈ 78.1 µM) | 18 | 25 (≈ 39.1 µM) | 15 | 25 (≈ 39.1 µM) | 16 | 50 (≈ 78.1 µM) | 9 | 50 (≈ 78.1 µM) | 12 | 50 (≈ 78.1 µM) | 15 | 25 (≈ 39.1 µM)
